STEP block = STEP (human) phosphatase inhibition. recombinant STEP, OMFP fluorogenic substrate, fluorescence. inhibition, % at 20 µM. 360,000 tested, 0.25% active;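 active = inhibition at 20 µM, scaled per plate between control wells, above about 37%, limit read from the data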;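 note: 0% = DMSO with enzyme and substrate and 100% = substrate only without enzyme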
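Also added – OMFP at 25 µM · Test system – STEP tyrosine phosphatase · Technique – FITC-channel fluorescence of OMFP product · Schedule – 20 min at room temperature, dark · Evaluation – control-normalized % inhibition with plate pattern correction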
Scp1 inh = inhibitors of human Scp-1 phosphatase; inhibition, % at 20 µM; Q9GZU7; 340,000 tested, 0.88% active; Recombinant Scp1, phosphopeptide, malachite green phosphate absorbance;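 active = inhibition above about 50% at 20 µM, limit read from the data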;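 note: plate controls were DMSO wells with enzyme for no effect and wells lacking enzyme for full effect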
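Times: enzyme reaction 45 min at room temperature, colour 5 min, stabilisation 30 min. Material: SCP-1 catalytic fragment, aa 76-261. Medium: Acidic Tris acetate buffer with magnesium and detergent. Signal: colorimetric free-phosphate detection, absorbance 630 nm. Read-out basis: % inhibition of SCP-1 phosphate liberation. Reagent: Phosphorylated 17-residue peptide substrate.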
SUMO1 PPI mod = SUMO1-SIM interaction modulation | inhibition, % at 20 µM | P63165 | 360,000 tested, 0.33% active | SUMO1 binding to a labelled peptide, TR-FRET, 1 h; in the data active = inhibition above about 37%
Rpn11 inh = inhibitors of human proteasome Rpn11. O00487. human 26S proteasome, Ub4-pepOG fluorescence polarization; 20S core pre-blocked with epoxomicin. inhibition, % at 20 µM. 360,000 tested, 0.59% active. AID 588493;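 active = inhibition at 20 µM, scaled to each plate's controls, above about 33%, limit read from the data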
DNMT1 inh = inhibitors of human DNMT1. DNMT1 molecular beacon, Hinp1I cleavage, fluorescence. inhibition (reported as % activation of signal), % at 10 µM. 360,000 tested, 0.83% active; in the data active = inhibition above about 50%
Target sequence (P26358 504-1616 limits assumed): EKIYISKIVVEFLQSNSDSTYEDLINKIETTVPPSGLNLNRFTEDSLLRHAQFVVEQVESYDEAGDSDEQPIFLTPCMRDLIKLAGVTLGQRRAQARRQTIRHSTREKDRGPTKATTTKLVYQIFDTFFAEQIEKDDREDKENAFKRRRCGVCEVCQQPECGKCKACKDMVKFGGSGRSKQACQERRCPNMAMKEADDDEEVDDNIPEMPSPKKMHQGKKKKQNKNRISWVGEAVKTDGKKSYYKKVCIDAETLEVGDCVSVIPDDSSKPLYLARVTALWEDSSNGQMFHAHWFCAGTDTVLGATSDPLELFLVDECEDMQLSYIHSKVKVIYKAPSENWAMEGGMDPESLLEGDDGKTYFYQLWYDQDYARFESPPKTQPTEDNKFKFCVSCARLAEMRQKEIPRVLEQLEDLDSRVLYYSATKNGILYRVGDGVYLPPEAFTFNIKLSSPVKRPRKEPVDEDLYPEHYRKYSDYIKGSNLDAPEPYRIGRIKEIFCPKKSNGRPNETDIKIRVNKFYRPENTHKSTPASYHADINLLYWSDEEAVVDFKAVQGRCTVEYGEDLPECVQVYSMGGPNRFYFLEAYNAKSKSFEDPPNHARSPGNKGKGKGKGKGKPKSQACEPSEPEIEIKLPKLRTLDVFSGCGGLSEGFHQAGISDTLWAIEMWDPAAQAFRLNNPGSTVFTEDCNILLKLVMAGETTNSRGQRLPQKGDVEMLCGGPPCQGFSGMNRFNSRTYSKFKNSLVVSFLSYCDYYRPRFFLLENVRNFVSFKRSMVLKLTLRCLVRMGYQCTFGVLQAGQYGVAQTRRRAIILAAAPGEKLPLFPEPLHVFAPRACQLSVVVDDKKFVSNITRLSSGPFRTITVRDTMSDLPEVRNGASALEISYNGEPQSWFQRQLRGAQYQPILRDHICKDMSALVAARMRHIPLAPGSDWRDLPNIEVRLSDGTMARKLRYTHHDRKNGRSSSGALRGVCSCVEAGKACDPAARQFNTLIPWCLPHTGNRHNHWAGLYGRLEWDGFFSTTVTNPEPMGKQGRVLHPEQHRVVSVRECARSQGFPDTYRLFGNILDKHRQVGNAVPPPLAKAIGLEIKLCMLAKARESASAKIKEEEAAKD
LMPTP inh = blocks human LMPTP phosphatase | recombinant LMPTP-A, OMFP fluorogenic substrate, fluorescence intensity | 360,000 tested, 0.22% active | P24666 | inhibition, % at 20 µM;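 active = compounds that cut the enzyme signal by at least half of the control window in the single-dose screen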;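 note: plate controls were DMSO wells with enzyme plus substrate for no effect and substrate without enzyme for full effect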
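Assay system: LMPTP-A, protein tyrosine phosphatase of low molecular weight / Medium: pH 6.0 Bis-Tris buffer with DTT and Triton X-100 / Schedule: 50 min enzyme reaction at room temperature, protected from light / Measured by: endpoint fluorescence intensity from OMFP dephosphorylation / Read-out basis: % inhibition relative to no-enzyme and uninhibited control wells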
Active calls of the source: *; . = not tested or not shown. An excerpt weighted towards active compounds, which were near 2.3% of everything screened.

SMILES	STEP block	Scp1 inh	SUMO1 PPI mod	Rpn11 inh	DNMT1 inh	LMPTP inh
CCOC(=O)CC1C(=O)NCCN1S(=O)(=O)c1cccc(C(F)(F)F)c1 (configuration not stated)	0	-4	-1	-2	1	-2
Cc1cc(C)n(CCNS(=O)(=O)c2ccccc2)n1	-1	-6	7	0	0	-1
O=c1c(O)cccc2cc(O)c(O)c(O)c12	98*	73*	104*	11	95*	90*
CCn1cc(C(=O)O)c(=O)c2cnc(N3CCN(C(=S)NC(=O)c4ccc(Cl)cc4Cl)CC3)nc21	3	-6	12	6	2	51*
C=CCc1cccc2cc(C(=O)Nc3ccc(F)cc3)c(=O)oc12	1	-8	1	2	9	0
CN(C)c1ccc(C#Cc2ccc3cc(CCO)oc(=O)c3c2)cc1	97*	38	-14	64*	42	68*
Cc1cc(C(=O)N/N=C/c2ccc(-c3cccc(Br)c3)o2)n[nH]1	2	-5	4	17	28	0
CSc1ccccc1NC(=O)CN(C)C(=O)/C=C/c1ccccc1	0	2	-7	-4	2	0
Cc1ncc(CO)c(/C=N/NC(=S)Nc2cccc(Cl)c2)c1O	64*	-5	21	9	-27	5
Cc1cc2nc(-c3ccc(SCc4ccccc4C#N)nc3)[nH]c2cc1C	3	0	9	10	30	2
Cc1ccc(-n2nnc3c(=O)n(CC(=O)c4ccccc4)cnc32)cc1	2	-5	-1	6	8	13
COc1ccccc1C(=O)N/N=C(\C)c1ccc(NC(=O)Cc2ccccc2)cc1	1	1	44*	-2	-4	-2
O=C(NNS(=O)(=O)c1ccccc1)c1cc2cc3ccccc3nc2s1	1	-2	1	-1	0	0
Cc1cc(N/N=C/c2ccccc2O)c2ccccc2n1	-2	-4	-19	6	20	51*
CCn1c(=S)sc2c(=O)n(CC(=O)Nc3ccc(OC)c(Cl)c3)c(C)nc21	0	-11	0	6	-5	1
CCCN(CC(=O)Nc1ccccc1OC)C(=O)c1ccc(S(=O)(=O)Nc2ccccc2OC)cc1	-3	-2	-7	0	-1	0
Cc1nn(CCc2nn[nH]n2)c2nc(-c3ccc(C4CCCCC4)cc3)cc(C(F)(F)F)c12	1	-7	40*	2	9	3
O=C(NC(=S)NCCC1=CCCCC1)c1ccccc1Br	-3	67*	4	8	-10	4
Cc1cc(=O)oc2c3c(cc(OCC(=O)N[C@@H](Cc4ccccc4)C(=O)O)c12)OC(C)(C)CC3	-2	-4	1	-1	0	-1
Cc1ccc(C(=O)Nc2ccc3nc(C)sc3c2)s1	4	-2	3	0	0	1
O=C(O)c1c2c(nc3ccccc13)/C(=C/c1ccc(O)cc1)CC2	41*	62*	19	8	87*	17
CN(C)c1ccc(C(=O)C=Cc2ccc([N+](=O)[O-])cc2)cc1	12	.	-14	27	34	55*
CC(=O)c1c(C)[nH]c(C(=O)OCC(=O)Nc2ccc3[nH]c(=O)[nH]c3c2)c1C	0	-7	61*	-7	-13	0
O=C1c2cccc3cc([N+](=O)[O-])cc(c23)C(=O)N1CCN1CCCC1	4	-2	-21	-31	70*	40
CCc1c(C)nc2c(C#N)c(C)[nH]n2c1=O	-2	-3	54*	-7	5	0
SMILES	STEP block	Scp1 inh	SUMO1 PPI mod	Rpn11 inh	DNMT1 inh	LMPTP inh
CCOC(=O)C1=C(C)N(C)C(=O)NC1c1cccc(O)c1 (configuration not stated)	-1	3	56*	1	-1	0
CCOC(=O)c1ccccc1N/C=C/C(=O)c1ccccc1	0	0	-23	-2	-5	2
O=C(CC1C(=O)NCCN1Cc1c(F)cccc1Cl)NCCCN1CCCC1=O (configuration not stated)	0	1	-4	-8	-1	2
Cc1ccc(S(=O)(=O)N2CCCC(c3nc4c(nnn4Cc4ccc5c(c4)OCCO5)c(=O)[nH]3)C2)cc1 (configuration not stated)	1	-5	5	-4	-5	4
O=C(c1ccc(CSc2nc3ccncc3[nH]2)cc1)N1CCCCC1	-1	-13	6	-5	-5	13
CN1C(=O)/C(=C/c2ccc(C(=O)Nc3ccc(O)cc3C(=O)O)cc2)SC1=S	98*	47	33	1	-5	19
COc1ccc(C)cc1NC(=O)CCCN1C(=O)C2CC=CCC2C1=O (configuration not stated)	0	-2	-2	8	0	1
O=C(Nc1nc2nccc(-c3ccccc3)n2n1)c1ccccc1	1	-1	29	7	3	1
CCN(CC)CCOc1ccc(Br)cc1	3	2	-4	3	14	-1
C[n+]1cccc(C(=O)[O-])c1	3	1	5	-3	2	-1
CCOc1ccccc1CN1CCNC(=O)C1CC(=O)NCCCn1cccn1 (configuration not stated)	0	-1	-2	-5	3	-3
CC(NC(=O)Cn1ncc(Cl)c(Cl)c1=O)C12CC3CC(CC(C3)C1)C2 (configuration not stated)	-1	0	9	-9	59*	1
COc1ccc(/C=C2\N=C3CCCCCN3C2=O)cc1OC	-1	-3	-18	-3	-7	-1
CN1CCN(C(=O)c2cnn(-c3ccccc3)c2NC(=O)c2ccccc2Cl)CC1	1	-5	55*	-16	-2	0
CCS(=O)(=O)c1ccc(N=Nc2ccc(O)c3ncccc23)c(OC)c1	6	-13	-35	50*	-8	12
COc1ccc(NC(=O)Cn2nnc(C(=O)NCc3ccc(C)cc3)c2N)cc1OC	-3	2	0	2	1	0
COC(=O)c1ccc(C(=O)Nc2ccc3nc(-c4ccncc4)[nH]c3c2)cc1	1	-10	51*	28	-2	0
Nc1ccc(NC(=O)c2ccc(C(=O)Nc3ccc(N)cc3)cc2)cc1	39	-10	59*	16	-22	6
CCOC(=O)Cc1csc(-n2sc3ccccc3c2=O)n1	-1	74*	10	22	-27	1
